# A selection: hits, their analogues and other compounds. The true share with any hit is near 4.2%.
# WT yeast gro inh: growth inhibition of WT yeast, mitochondrial fusion screen; mitochondrial fusion phenotypic screen, WT strain; inhibition, % at 10 µM; actives 2.1% (n = 190,000); in the data active means inhibition above about 58%; tested in S. cerevisiae
# SKKanGAS inh: SKKanGAS growth inhibition. S. pyogenes SKKanGAS, kanamycin growth, BacTiter-Glo, 6 h. inhibition, % at 7.5 µM. actives 1.3% (n = 300,000). AID 1662;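 active means mean replicate score, as percent of positive control median, at least 50; inconclusive means mean below 50 but one replicate at or above 50; inactive means mean and every replicate below 50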;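 further: strain carries kanamycin resistance gene driven by streptokinase promoter and grows in 40 µg/ml kanamycin; loss of luminescence reflects streptokinase promoter inhibition or plain growth inhibition; 0% = median of DMSO wells and 100% = positive control at its reference dose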
# Ins promoter up: MIN6 insulin promoter up-regulation | MIN6 insulin promoter-GFP reporter, high-content imaging; hits give high values | z-score at 5 µM | actives 0.3% (n = 190,000) | AID 1625;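 active means z-score above 3 at 5 µM with at least 500 cells counted in the well; inconclusive means wells under 500 cells, flagged as cytotoxic or low count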
# Autophagy HCS: alters autophagy in cells | MEF GFP-LC3 puncta imaging; test concentration mostly 10 µM | calls only at 10 µM (by protocol) | actives 0.98% (n = 190,000) | AID 463193;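 active means percentage of spot-positive cells more than 3 SD above its plate mean, without a fluorescence outlier flag or 80% toxicity; inconclusive means no clear call, values can overlap the other calls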;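 further: spot-positive cell cutoff set from DMSO-treated cells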
# KCC2 mod: modulators of human KCC2 chloride dependent transport; Q9H2X9; KCC2 cells, thallium flux FluoZin-2 fluorescence; B-score of Tl+ flux slope (higher = more flux/activation; lower = inhibition) at 10 µM; actives 2.2% (n = 190,000); AID 1456;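 active means thallium flux slope and its plate-corrected score both differing from the plate sample mean at a set confidence after two filtering rounds, in either direction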;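 further: slope of fluorescence scaled to starting intensity during 10 to 20 s after thallium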
# Rad51 HR inh: blocks human Rad51 in homologous recombination; Q06609; hRad51 DNA strand exchange, fluorescence dequenching; inhibition, % at 10 µM; actives 0.085% (n = 200,000);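 active means inhibition above 40% at the single screening dose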;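 further: 0% = DMSO control wells and 100% = blanks with heterologous ssDNA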
# Target sequence (Q06609 whole entry, looked up): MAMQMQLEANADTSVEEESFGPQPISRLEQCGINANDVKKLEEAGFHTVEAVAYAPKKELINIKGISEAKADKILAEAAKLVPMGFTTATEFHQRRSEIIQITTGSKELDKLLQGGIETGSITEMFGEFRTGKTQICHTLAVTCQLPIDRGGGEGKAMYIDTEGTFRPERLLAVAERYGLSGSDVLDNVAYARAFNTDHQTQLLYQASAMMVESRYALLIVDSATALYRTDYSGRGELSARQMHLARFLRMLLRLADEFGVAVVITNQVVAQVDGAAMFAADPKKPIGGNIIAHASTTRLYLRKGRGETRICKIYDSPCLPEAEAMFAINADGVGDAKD
#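 Test system: preformed human Rad51 ssDNA filaments. Compound dosing: single dose, 10 µM final compound. Incubation: filaments 15 min 37 °C, then compound 30 min. Technique: FRET fluorescence dequenching, excitation 485 nm, emission 520 nm. Read-out basis: percent inhibition from fluorescence, normalised to plate control and blank means. Benchmarks: plate controls and plate blanks.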
# Numbers without * were called inactive; i = inactive; ? = inconclusive; / = no result given; + = active, no number.
SMILES,WT yeast gro inh,SKKanGAS inh,Ins promoter up,Autophagy HCS,KCC2 mod,Rad51 HR inh
O=[N+]([O-])c1cccnc1N1CCC(c2cc(-c3ccc(Cl)cc3)n[nH]2)CC1,72*,73*,/,i,0.11,/
CC(=O)c1ccc(NC(=O)Cn2c3ccccc3c3nc(=O)cc(C)n32)cc1,/,4,-0.3,/,-0.64,/
Fc1ccccc1CNC(=S)Nc1cccc(C(F)(F)F)c1,35,9,0.12,i,-0.003,4
COc1ccc(CCNc2nc(-c3ccccn3)cs2)cc1OC,/,75*,-2.3,/,0.05,-10
Cc1ccc(Cn2c(=O)sc3ccccc3c2=O)cc1,0,4,-0.16,i,/,-3
C/C(=N\NC(=S)Nc1cccc(C)c1)c1cccc(N)c1,10,11,-0.57,i,9.2*,-5
CC1=NN(C(N)=S)C(=O)C1N=Nc1cccc(Cl)c1C (stereo not drawn),/,15,/,/,/,/
CC1CCN(c2ccccc2NC(=S)NC(=O)c2ccco2)CC1,/,18,/,i,15*,-2
CC(NC(=O)/C(C#N)=C1\N=C(NC(=O)c2cccs2)c2ccccc21)c1ccccc1 (stereo not drawn),1,2,4*,i,0.75,-26
COc1ccc(Br)cc1S(=O)(=O)N1CCCc2ccccc21,/,4,/,/,/,/
CC(=O)N1c2ccc(S(=O)(=O)N3CCC(C(=O)Nc4cc(C)ccn4)CC3)cc2CC1C (stereo not drawn),/,52*,/,/,/,/
COc1ccc(NCc2nc3ccccc3n2CCOc2ccc(C)cc2)cc1,71*,12,-4,i,-2.6,32
Cc1cc(C)c2oc(=O)cc(CN3CCCCC3)c2c1,/,-2,/,/,/,/
COc1ccc(N=Nc2nc3cc(Br)c(Br)cc3n2C)c(OC)c1,61*,/,-2.4,i,-1.2,-297
Cc1ccc(C(=O)N2CCN(Cc3ccc4c(c3)OCO4)CC2)o1,1,-1,1.8,i,0.27,-6
COc1ccc(CCN2CC(C(=O)N(C)Cc3c(C)n[nH]c3C)CCC2=O)cc1 (stereo not drawn),/,15,/,/,/,/
CN(c1ccccc1)c1nc(N2CCCC2)nc(-n2ccnc2)n1,-1,52*,-0.1,i,/,-1
CCCCN(C(=O)c1cc(S(=O)(=O)N2CCCCCC2)ccc1OC)c1ccccc1,/,1,/,/,/,/
N#CC(c1ccccc1)c1ccc2c(C(F)(F)F)cc(C(F)(F)F)nc2n1 (stereo not drawn),74*,-3,0.41,i,1.7,0
COC(=O)c1ccc(COc2ccccc2/C=C/C(=O)c2ccc(OCC(=O)O)cc2)cc1,/,21,/,/,/,/
CCOC(=O)c1sc(NC(=O)CCN2C(=O)c3cccc([N+](=O)[O-])c3C2=O)c(C(=O)OCC)c1C,5,12,-0.04,i,/,6
COc1ccc(OC)c(S(=O)(=O)Nc2cc3c(cc2N2CCCC2)n(C)c(=O)c(=O)n3C)c1,/,5,/,/,/,/
Cc1nn(C)cc1S(=O)(=O)Nc1ccc(F)c(F)c1,/,0,/,/,/,/
Cc1ccc(C)c(-c2csc(N)c2C(=O)OC(C)C)c1,21,53*,-0.47,i,-0.22,9
Cc1ccccc1Nc1nc(NCc2ccco2)c2ccccc2n1,79*,-3,/,i,-0.77,-4
SMILES,WT yeast gro inh,SKKanGAS inh,Ins promoter up,Autophagy HCS,KCC2 mod,Rad51 HR inh
Cc1cccc(OCCn2c(-c3ccco3)nc3ccccc32)c1,-7,7,0.46,i,-0.6,1
CCCS(=O)(=O)Nc1ccc2cn[nH]c2c1,-1,2,-1.1,i,1.1,-8
CCOc1cc(/C=N/Nc2cccc(C(=O)O)c2)ccc1OC(=O)c1ccccc1,-15,50*,-0.4,i,-1.5,14
N#CCCN(Cc1ccccc1)C(=O)c1nccnc1C(=O)O,/,2,/,/,/,/
FC(F)(F)c1cccc(NC(=S)NCc2ccc(Cl)cc2)c1,75*,73*,0.01,i,0.18,-9
O=C(Nc1nc2ccccc2n1CCOc1ccccc1)c1ccco1,56,77*,0.17,i,1.4,-1
O=C(NC(NC(=S)Nc1ccc(Cl)cc1Cl)C(Cl)(Cl)Cl)c1cccc([N+](=O)[O-])c1 (stereo not drawn),-18,106*,0.64,i,/,-3
CC(C)C(c1nnnn1Cc1ccco1)N1CCN(c2cccc(Cl)c2)CC1 (stereo not drawn),8,-4,0.13,i,-0.35,/
Cc1cc(=O)oc(C)c1C(=O)Nc1cccc(F)c1,/,3,-0.19,/,0.48,14
O=C(COC(=O)Cc1cn2ccsc2n1)Nc1nc2ccccc2s1,4,80*,0.79,i,/,4
COC(=O)c1ccc(NC(=O)c2sc3nc(-c4ccccc4)cn3c2C)cc1,-1,71*,-0.93,i,-0.82,/
Cc1cc2nc3n(c2cc1C)CC1CC(C(=O)NCc2cccc(Br)c2)N(C)C31 (stereo not drawn),/,1,/,/,/,/
Clc1ccc(/C=N/N2CCN(Cc3ccccc3)CC2)cc1,/,-5,/,/,/,/
CCOC(=O)C(C)Sc1cc(CS(=O)(=O)c2ccccc2)nc(-c2ccccc2)n1 (stereo not drawn),23,11,/,i,-0.47,4
O=c1c(-c2ccc(Cl)cc2)[n+]([O-])c2ccccc2n1O,10,4,-0.12,i,9.6*,1
COc1ccc2cc(C(=O)/C=C/c3cc(OC)c(O)c(OC)c3)ccc2c1,/,69*,/,/,/,/
O=C(/C=C/c1cnc2ccccc2n1)NC12CC3CC(CC(C3)C1)C2,-10,4,-0.3,i,0.64,9
Cc1ccc(CN2CC(C(=O)Nc3nnc(SCc4c(Cl)cccc4Cl)s3)CC2=O)cc1 (stereo not drawn),-3,79*,0.37,i,-0.049,6
CC(=O)Nc1ccc(S(=O)(=O)N2CCN(Cc3csc(C)n3)CC2)cc1,/,15,/,/,/,/
C=C(C)COc1ccc(-c2[nH]ncc2Oc2cccc(OC)c2)c(O)c1,1,76*,-0.67,i,/,-10
O=C1Nc2ccccc2/C1=N\c1sc2c(c1C(=O)Nc1ccccc1)CCCC2,12,4,-1.3,+,-0.27,-4
COc1ccc(-c2cc(C(=O)NNC(=S)NC(=O)c3c(-c4ccccc4)noc3C)[nH]n2)cc1,-2,93*,-0.36,i,-0.45,-35
O=C(Cn1cnc2c(nnn2Cc2ccc(F)cc2)c1=O)Nc1ccc2c(c1)OCCO2,/,-9,/,/,/,/
O=C(CN1C(=O)/C(=C/c2ccccc2F)Sc2ccccc21)NCC1CCCO1 (stereo not drawn),/,2,/,/,/,/
O=C(Nc1ccc(Cl)c(Cl)c1)OCc1cccnc1,79*,43,0.44,i,/,-1
SMILES,WT yeast gro inh,SKKanGAS inh,Ins promoter up,Autophagy HCS,KCC2 mod,Rad51 HR inh
Nc1ccccc1Sc1nc2ccccc2[nH]1,45,61*,-0.33,i,-1.5,8
Cc1nn(C)c(C(=O)Nc2ccn(C34CC5CC(CC(C5)C3)C4)n2)c1[N+](=O)[O-],8,-17,0.86,i,1.2,11
Cc1cccc(/C=N/NC(=O)c2ccc(Br)cc2)c1,-7,-15,-0.22,i,-0.58,6
O=C(O)c1cc(-c2ccc(/C=N/Nc3ccc(Cl)cc3)o2)ccc1Cl,62*,-10,0.48,i,-2.4,2
CCOc1cc(/C=N/NC(=O)c2cccnc2)ccc1OCc1ccc(C(=O)OC)o1,6,-10,2.4,i,0.69,-46
O=C(c1ccc(C(=O)N2CCCc3ccccc32)s1)N1CCCc2ccccc21,97*,12,-0.18,i,/,3

# Screening results: PubChem BioAssay, several laboratories
